The source made the active and inactive calls. The calls are words filed in the database; no cut-off is given here.
How the values were obtained:
[1] = target: T1, Monoglyceride lipase (Mus musculus) (UniProt O35678); test: Inhibition of MAGL in C57B1/6J mouse brain membrane after 30 mins by competitive activity-based protein profiling method; format: cell membranes
T1 sequence (whole entry): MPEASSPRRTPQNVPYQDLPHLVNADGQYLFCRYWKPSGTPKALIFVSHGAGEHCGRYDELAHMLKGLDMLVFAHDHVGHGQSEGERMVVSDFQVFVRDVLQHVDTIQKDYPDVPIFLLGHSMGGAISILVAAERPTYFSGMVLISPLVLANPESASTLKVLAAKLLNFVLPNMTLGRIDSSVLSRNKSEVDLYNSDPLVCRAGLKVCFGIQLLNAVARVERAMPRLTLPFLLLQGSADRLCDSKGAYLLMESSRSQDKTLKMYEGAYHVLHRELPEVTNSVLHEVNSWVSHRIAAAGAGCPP
How it was run: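 Mouse brain membrane proteome (1 mg ml^-1 in PBS) preincubated 30 min at 37°C with inhibitor (1 nM-10 μM). FP-rhodamine then added (2 μM final) for 30 min at room temperature. Reaction quenched in SDS loading buffer, boiled 5 min at 90°C, resolved by SDS-PAGE and read by in-gel fluorescence.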

[2] = target: T2, Monoglyceride lipase (Rattus norvegicus, UniProt Q8R431); test: Inhibition of MAGL in Wistar rat brain
T2 sequence (Q8R431 whole entry): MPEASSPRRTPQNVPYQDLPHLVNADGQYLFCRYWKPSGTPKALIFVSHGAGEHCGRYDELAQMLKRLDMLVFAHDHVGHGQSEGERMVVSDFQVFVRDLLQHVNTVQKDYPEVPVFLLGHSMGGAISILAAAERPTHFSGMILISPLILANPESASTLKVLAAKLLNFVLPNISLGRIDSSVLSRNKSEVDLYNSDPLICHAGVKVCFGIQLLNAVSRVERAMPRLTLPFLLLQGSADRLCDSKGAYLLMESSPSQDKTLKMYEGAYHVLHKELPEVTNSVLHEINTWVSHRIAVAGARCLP

[3] = target: T3, Monoacylglycerol lipase ABHD6 (Mus musculus) (UniProt Q8R2Y0); test: Inhibition of ABHD6 in C57B1/6J mouse brain membrane after 30 mins by competitive activity-based protein profiling method; format: cell membranes
T3 sequence (whole entry): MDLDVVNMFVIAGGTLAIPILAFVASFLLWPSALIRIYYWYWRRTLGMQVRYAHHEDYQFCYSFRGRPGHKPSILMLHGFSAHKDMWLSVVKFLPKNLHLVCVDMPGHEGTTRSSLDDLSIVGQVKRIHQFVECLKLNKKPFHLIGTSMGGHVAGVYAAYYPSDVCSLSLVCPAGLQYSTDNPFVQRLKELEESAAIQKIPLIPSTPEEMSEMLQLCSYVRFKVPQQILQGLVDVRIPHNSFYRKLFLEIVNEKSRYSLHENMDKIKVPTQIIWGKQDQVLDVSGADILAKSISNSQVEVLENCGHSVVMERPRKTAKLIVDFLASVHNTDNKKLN
How it was run: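 Mouse brain membrane proteome at 1 mg ml^-1 in PBS was preincubated with inhibitor (1 nM-10 μM) for 30 min at 37°C. FP-rhodamine was then added at 2 μM final for 30 min at room temperature, followed by SDS-PAGE and in-gel fluorescence scanning.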

Row | SMILES | inhibition [1] | IC50 [2] [µM] | inhibition [3]
1 | COc1ccc(C(O)(c2ccc(OC)cc2)C2CCN(C(=O)Oc3ccc([N+](=O)[O-])cc3)CC2)cc1 | Active | – | –
2 | O=C(Nc1cccc(-c2ccccc2)c1)OC1CCCCC1 | – | 200 | –
3 | COc1ccc(C(c2ccc(OC)cc2)N2CCN(C(=O)Oc3ccc([N+](=O)[O-])cc3)CC2)cc1 | Active | – | Active
4 | CN(Cc1cccc(-c2ccncc2)c1)C(=O)Oc1ccc([N+](=O)[O-])cc1 | Active | – | Active
5 | O=C(Oc1ccc([N+](=O)[O-])cc1)N1CCN(C(c2ccc(F)cc2)c2ccc(F)cc2)CC1 | Active | – | Active

— ChEMBL document CHEMBL1221219, “Selective blockade of 2-arachidonoylglycerol hydrolysis produces cannabinoid behavioral effects” (Nat Chem Biol, 2009)
